Measured values from ChEMBL document CHEMBL1156948, “Statistical molecular design of a focused salicylidene acylhydrazide library and multivariate QSAR of inhibition of type III secretion in the Gram-negative bacterium Yersinia” (Bioorg Med Chem, 2010).
≈ marks a conversion by molar mass, not a printed value. Calls of active or inactive are those of the source.

system: Yersinia pseudotuberculosis YPIII; experiment: Inhibition of T3S in Yersinia pseudotuberculosis YPIII expressing yopE-luxAB at 12.5 uM after 3 hrs by luciferase reporter gene assay; conditions: not given
Summary of the method: (§1)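 Strain YPIII pIB102 (yopE-luxAB) grown overnight at room temperature in BHI with 5 mM EGTA and 20 mM MgCl2 (calcium depletion), adjusted to OD600 0.088–0.095. Compound added from DMSO at 1.56–200 µM final (eight concentrations). Shaken 1 h at room temperature, then 2 h at 37 °C. Decanal added and light emission read immediately. Triplicates, repeated at least three times.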

| SMILES | inhibition [%] |
| --- | --- |
| O=C(Cc1ccccc1)N/N=C/c1cc(Br)ccc1O | 7 |
| Cc1ccc(C(=O)N/N=C/c2cc(C(C)(C)C)ccc2O)cc1 | 18 |
| COc1cccc(C(=O)N/N=C/c2cc(Br)ccc2O)c1 | 15 |
| CC(C)(C)c1ccc(O)c(/C=N/NC(=O)Cc2ccccc2)c1 | 4 |

system: Escherichia coli; experiment: Antibacterial activity against Escherichia coli DH5[alpha] at 50 uM after 23 hrs by broth dilution assay; format: functional, organism-based; conditions: not given
Summary of the method: (§2)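 Overnight LB culture of E. coli DH5α grown at 37 °C, diluted to OD600 0.1 in LB with 2.5 mM CaCl2; compound added from DMSO stock to final 50 or 100 µM. Incubated at 37 °C with absorbance at 595 nm followed over 23 h.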

| SMILES | Activity |
| --- | --- |
| O=C(Cc1ccccc1)N/N=C/c1cc(Br)ccc1O | inactive |
| Cc1ccc(C(=O)N/N=C/c2cc(C(C)(C)C)ccc2O)cc1 | inactive |
| COc1cccc(C(=O)N/N=C/c2cc(Br)ccc2O)c1 | inactive |
| CC(C)(C)c1ccc(O)c(/C=N/NC(=O)Cc2ccccc2)c1 | inactive |

system: Yersinia pseudotuberculosis YPIII; experiment: Inhibition of T3S in Yersinia pseudotuberculosis YPIII expressing yopE-luxAB at 1.56 uM after 3 hrs by luciferase reporter gene assay; conditions: not given; summary of the method: as §1

| SMILES | inhibition [%] |
| --- | --- |
| O=C(Cc1ccccc1)N/N=C/c1cc(Br)ccc1O | 15 |
| Cc1ccc(C(=O)N/N=C/c2cc(C(C)(C)C)ccc2O)cc1 | 13 |
| COc1cccc(C(=O)N/N=C/c2cc(Br)ccc2O)c1 | 6 |
| CC(C)(C)c1ccc(O)c(/C=N/NC(=O)Cc2ccccc2)c1 | 9 |

system: Yersinia pseudotuberculosis; experiment: Antibacterial activity against Yersinia pseudotuberculosis expressing pIB102 at 50 uM after 23 hrs by broth dilution assay; format: functional, organism-based; conditions: not given
Summary of the method: (§3)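 Wild-type pIB102 grown overnight in LB at room temperature, diluted to OD600 = 0.1 in LB with 2.5 mM CaCl2. Compound added from DMSO stock to final 50 and 100 µM. Incubated at 37 °C with absorbance at 595 nm read over 23 h.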

| SMILES | Activity |
| --- | --- |
| O=C(Cc1ccccc1)N/N=C/c1cc(Br)ccc1O | inactive |
| Cc1ccc(C(=O)N/N=C/c2cc(C(C)(C)C)ccc2O)cc1 | inactive |
| COc1cccc(C(=O)N/N=C/c2cc(Br)ccc2O)c1 | inactive |
| CC(C)(C)c1ccc(O)c(/C=N/NC(=O)Cc2ccccc2)c1 | inactive |

system: Escherichia coli; experiment: Antibacterial activity against Escherichia coli DH5[alpha] at 100 uM after 23 hrs by broth dilution assay; format: functional, organism-based; conditions: not given; summary of the method: as §2

| SMILES | Activity |
| --- | --- |
| O=C(Cc1ccccc1)N/N=C/c1cc(Br)ccc1O | inactive |
| Cc1ccc(C(=O)N/N=C/c2cc(C(C)(C)C)ccc2O)cc1 | inactive |
| COc1cccc(C(=O)N/N=C/c2cc(Br)ccc2O)c1 | inactive |
| CC(C)(C)c1ccc(O)c(/C=N/NC(=O)Cc2ccccc2)c1 | inactive |

system: Yersinia pseudotuberculosis YPIII; experiment: Inhibition of T3S in Yersinia pseudotuberculosis YPIII expressing yopE-luxAB at 100 uM after 3 hrs by luciferase reporter gene assay; conditions: not given; summary of the method: as §1

| SMILES | inhibition [%] |
| --- | --- |
| O=C(Cc1ccccc1)N/N=C/c1cc(Br)ccc1O | 39 |
| Cc1ccc(C(=O)N/N=C/c2cc(C(C)(C)C)ccc2O)cc1 | 24 |
| COc1cccc(C(=O)N/N=C/c2cc(Br)ccc2O)c1 | 71 |
| CC(C)(C)c1ccc(O)c(/C=N/NC(=O)Cc2ccccc2)c1 | 20 |

system: Yersinia pseudotuberculosis YPIII; experiment: Inhibition of T3S in Yersinia pseudotuberculosis YPIII expressing yopE-luxAB at 6.25 uM after 3 hrs by luciferase reporter gene assay; conditions: not given; summary of the method: as §1

| SMILES | inhibition [%] |
| --- | --- |
| O=C(Cc1ccccc1)N/N=C/c1cc(Br)ccc1O | 10 |
| Cc1ccc(C(=O)N/N=C/c2cc(C(C)(C)C)ccc2O)cc1 | 14 |
| COc1cccc(C(=O)N/N=C/c2cc(Br)ccc2O)c1 | 8 |
| CC(C)(C)c1ccc(O)c(/C=N/NC(=O)Cc2ccccc2)c1 | 9 |

system: Yersinia pseudotuberculosis YPIII; experiment: Inhibition of T3S in Yersinia pseudotuberculosis YPIII expressing yopE-luxAB at 200 uM after 3 hrs by luciferase reporter gene assay; conditions: not given; summary of the method: as §1

| SMILES | inhibition [%] |
| --- | --- |
| O=C(Cc1ccccc1)N/N=C/c1cc(Br)ccc1O | 50 |
| Cc1ccc(C(=O)N/N=C/c2cc(C(C)(C)C)ccc2O)cc1 | 25 |
| COc1cccc(C(=O)N/N=C/c2cc(Br)ccc2O)c1 | 77 |
| CC(C)(C)c1ccc(O)c(/C=N/NC(=O)Cc2ccccc2)c1 | 25 |

system: Yersinia pseudotuberculosis YPIII; experiment: Inhibition of T3S in Yersinia pseudotuberculosis YPIII expressing yopE-luxAB at 25 uM after 3 hrs by luciferase reporter gene assay; conditions: not given; summary of the method: as §1

| SMILES | inhibition [%] |
| --- | --- |
| O=C(Cc1ccccc1)N/N=C/c1cc(Br)ccc1O | 15 |
| Cc1ccc(C(=O)N/N=C/c2cc(C(C)(C)C)ccc2O)cc1 | 20 |
| COc1cccc(C(=O)N/N=C/c2cc(Br)ccc2O)c1 | 22 |
| CC(C)(C)c1ccc(O)c(/C=N/NC(=O)Cc2ccccc2)c1 | 10 |

system: Chlamydia trachomatis; experiment: Antibacterial activity against Chlamydia trachomatis infected in human HeLa 229 cells after 35 hrs by fluorescence microscopy; format: functional; conditions: not given
Summary of the method: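 HeLa 229 monolayers infected with C. trachomatis serovar L2, MOI 0.3; compounds diluted in RPMI 1640 with 10% FCS, 2 mM L-glutamine, 8 µg/mL gentamicin (DMSO final 1%) added 1 h post-infection at 50, 25, 12.5, 6.25, 3.13 µM. 35 h at 37 °C, 5% CO2; methanol fixation, immunostaining, fluorescence microscopy at 200×. MIC = lowest concentration with no intracellular inclusions; duplicates, ≥3 occasions.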

| SMILES | MIC |
| --- | --- |
| O=C(Cc1ccccc1)N/N=C/c1cc(Br)ccc1O | 50 µM (≈ 16.7 µg/mL) |
| Cc1ccc(C(=O)N/N=C/c2cc(C(C)(C)C)ccc2O)cc1 | 50 µM (≈ 15.5 µg/mL) |
| COc1cccc(C(=O)N/N=C/c2cc(Br)ccc2O)c1 | 25 µM (≈ 8.73 µg/mL) |
| CC(C)(C)c1ccc(O)c(/C=N/NC(=O)Cc2ccccc2)c1 | inactive |

system: not listed separately; experiment: Cytotoxicity against human HeLa 229 cells assessed as cell viability at 25 uM after 28 hrs using resazurin staining by fluorescence microscopy; format: cell-based; conditions: read-out: Activity
Summary of the method: (§4)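 HeLa 229 viability measured at 50 and 25 µM using resazurin added 4 h before read-out; cell-free wells with medium plus compound exclude chemical reduction of resazurin. Scored relative to DMSO control, plus microscopic scoring; non-toxic defined as at least 70% viability versus control. Triplicates, repeated at least three times.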

| SMILES | viability at 28 h, 25 µM [%] |
| --- | --- |
| O=C(Cc1ccccc1)N/N=C/c1cc(Br)ccc1O | 75 |
| Cc1ccc(C(=O)N/N=C/c2cc(C(C)(C)C)ccc2O)cc1 | 80 |
| COc1cccc(C(=O)N/N=C/c2cc(Br)ccc2O)c1 | 73 |
| CC(C)(C)c1ccc(O)c(/C=N/NC(=O)Cc2ccccc2)c1 | 83 |

system: Yersinia pseudotuberculosis; experiment: Antibacterial activity against Yersinia pseudotuberculosis expressing pIB102 at 100 uM after 23 hrs by broth dilution assay; format: functional, organism-based; conditions: not given; summary of the method: as §3

| SMILES | Activity |
| --- | --- |
| O=C(Cc1ccccc1)N/N=C/c1cc(Br)ccc1O | inactive |
| Cc1ccc(C(=O)N/N=C/c2cc(C(C)(C)C)ccc2O)cc1 | inactive |
| COc1cccc(C(=O)N/N=C/c2cc(Br)ccc2O)c1 | inactive |
| CC(C)(C)c1ccc(O)c(/C=N/NC(=O)Cc2ccccc2)c1 | inactive |

system: Yersinia pseudotuberculosis YPIII; experiment: Inhibition of T3S in Yersinia pseudotuberculosis YPIII expressing yopE-luxAB at 50 uM after 3 hrs by luciferase reporter gene assay; conditions: not given; summary of the method: as §1

| SMILES | inhibition [%] |
| --- | --- |
| O=C(Cc1ccccc1)N/N=C/c1cc(Br)ccc1O | 26 |
| Cc1ccc(C(=O)N/N=C/c2cc(C(C)(C)C)ccc2O)cc1 | 17 |
| COc1cccc(C(=O)N/N=C/c2cc(Br)ccc2O)c1 | 44 |
| CC(C)(C)c1ccc(O)c(/C=N/NC(=O)Cc2ccccc2)c1 | 26 |

system: not listed separately; experiment: Cytotoxicity against human HeLa 229 cells assessed as cell viability at 50 uM after 28 hrs using resazurin staining by fluorescence microscopy; format: cell-based; conditions: read-out: Activity; summary of the method: as §4

| SMILES | viability at 28 h, 50 µM [%] |
| --- | --- |
| O=C(Cc1ccccc1)N/N=C/c1cc(Br)ccc1O | 74 |
| Cc1ccc(C(=O)N/N=C/c2cc(C(C)(C)C)ccc2O)cc1 | 79 |
| COc1cccc(C(=O)N/N=C/c2cc(Br)ccc2O)c1 | 65 |
| CC(C)(C)c1ccc(O)c(/C=N/NC(=O)Cc2ccccc2)c1 | 79 |

system: Yersinia pseudotuberculosis YPIII; experiment: Inhibition of T3S in Yersinia pseudotuberculosis YPIII expressing yopE-luxAB at 3.13 uM after 3 hrs by luciferase reporter gene assay; conditions: not given; summary of the method: as §1

| SMILES | inhibition [%] |
| --- | --- |
| O=C(Cc1ccccc1)N/N=C/c1cc(Br)ccc1O | 4 |
| Cc1ccc(C(=O)N/N=C/c2cc(C(C)(C)C)ccc2O)cc1 | 6 |
| COc1cccc(C(=O)N/N=C/c2cc(Br)ccc2O)c1 | 15 |
| CC(C)(C)c1ccc(O)c(/C=N/NC(=O)Cc2ccccc2)c1 | 13 |
